ChEMBL document CHEMBL1134547 (J Med Chem, 2001)

Tests used:
[1] = target: T1, Dihydrofolate reductase (Rattus norvegicus, UniProt Q920D2); experiment: Inhibitory activity against dihydrofolate reductase DHFR in rat liver
T1 sequence (Q920D2 whole entry): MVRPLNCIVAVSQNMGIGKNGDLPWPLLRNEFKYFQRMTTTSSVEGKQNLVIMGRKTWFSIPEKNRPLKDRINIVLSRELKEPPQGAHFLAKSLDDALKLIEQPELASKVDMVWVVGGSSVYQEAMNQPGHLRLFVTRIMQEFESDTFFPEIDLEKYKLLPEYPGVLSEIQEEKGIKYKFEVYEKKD

[2] = Inhibition of dihydrofolate reductase DHFR in Pneumocystis carinii.
Summary of the method: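 Spectrophotometric DHFR assay following enzymatic reduction of dihydrofolate to tetrahydrofolate with NADPH cofactor. 1 mL mixture in phosphate buffer (40.7 mM, pH 7.4) containing NADPH (0.117 mM), dihydrofolate (0.092 mM), 2-mercaptoethanol (8.9 mM) and 0.018 units DHFR. IC50 is the drug concentration that halves the reduction rate relative to control.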

[3] = target: T2, Bifunctional dihydrofolate reductase-thymidylate synthase (Toxoplasma gondii, UniProt Q07422); experiment: Inhibitory activity against dihydrofolate reductase DHFR in Toxoplasma gondii.
T2 sequence (Q07422 whole entry): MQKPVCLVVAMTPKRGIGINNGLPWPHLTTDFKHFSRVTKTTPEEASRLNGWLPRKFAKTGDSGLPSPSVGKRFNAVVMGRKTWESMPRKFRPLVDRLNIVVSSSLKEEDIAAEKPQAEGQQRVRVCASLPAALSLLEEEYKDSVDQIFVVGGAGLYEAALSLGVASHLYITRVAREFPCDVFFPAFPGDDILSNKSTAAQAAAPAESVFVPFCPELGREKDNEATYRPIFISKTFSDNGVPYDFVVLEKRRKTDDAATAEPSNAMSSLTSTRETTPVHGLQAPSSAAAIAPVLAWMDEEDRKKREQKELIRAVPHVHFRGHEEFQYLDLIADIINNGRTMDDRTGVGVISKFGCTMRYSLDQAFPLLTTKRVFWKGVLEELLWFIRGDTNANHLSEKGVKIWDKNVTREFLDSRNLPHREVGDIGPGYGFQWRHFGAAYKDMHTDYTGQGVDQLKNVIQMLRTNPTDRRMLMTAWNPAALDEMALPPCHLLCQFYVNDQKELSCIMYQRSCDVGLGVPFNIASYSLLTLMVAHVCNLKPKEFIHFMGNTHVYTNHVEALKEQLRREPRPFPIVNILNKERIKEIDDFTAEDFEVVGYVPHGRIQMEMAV

[4] = target: T3, Dihydrofolate reductase (Mycobacterium avium, UniProt O30463); experiment: Inhibitory activity against dihydrofolate reductase DHFR in Mycobacterium avium
T3 sequence (O30463 whole entry): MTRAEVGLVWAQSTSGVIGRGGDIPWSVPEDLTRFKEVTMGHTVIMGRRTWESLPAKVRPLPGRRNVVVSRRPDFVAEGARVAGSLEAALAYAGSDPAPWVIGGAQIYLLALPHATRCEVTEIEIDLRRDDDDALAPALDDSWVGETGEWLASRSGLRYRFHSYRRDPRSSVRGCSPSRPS

[5] = Selectivity ratio of IC50(rat liver)/IC50(Mycobacterium avium)

IC50 [1] [µM]	IC50 [2] [µM]	Structure (SMILES)	IC50 [3] [µM]	IC50 [4] [µM]	Selectivity ratio [5]
0.69	0.85	CCc1nc(N)nc(N)c1-c1ccc(Cl)c(/N=N/N(CCOC(=O)c2ccccc2)Cc2ccccc2)c1	0.22		
6.51	1.26	CCc1nc(N)nc(N)c1-c1ccc(Cl)c(/N=N/N(CCO)[C@@H](C)c2ccccc2)c1	2.7		
0.28	0.053	CCc1nc(N)nc(N)c1-c1ccc(Cl)c(/N=N/N(CCOC(C)=O)Cc2cccc3ccccc23)c1	0.2		
1.29	0.58	CCc1nc(N)nc(N)c1-c1ccc(Cl)c(/N=N/N(CCOC(C)=O)Cc2cccc(Cl)c2)c1	1.16		
	2.8	CCc1nc(N)nc(N)c1-c1ccc(Cl)c(/N=N/N(C)C)c1			
	3.65	CCc1nc(N)nc(N)c1-c1ccc(Cl)cc1 [PYRIMETHAMINE]			
0.45	1.5	CCc1nc(N)nc(N)c1-c1ccc(Cl)c(/N=N/N(CCOC(C)=O)Cc2cc(OC)c(OC)c(OC)c2)c1	0.07		
2.1		CCc1nc(N)nc(N)c1-c1ccc(Cl)c(/N=N/N(CCOC(C)=O)Cc2ccc(OC)cc2)c1	0.44		
14.9	92	CCc1nc(N)nc(N)c1-c1ccc(Cl)c(/N=N/N(CCOC(C)=O)Cc2ccccc2F)c1	7.8		
0.62	0.59	CCc1nc(N)nc(N)c1-c1ccc(Cl)c(/N=N/N(CCOC(C)=O)Cc2ccc3ccccc3c2)c1	1.05		
6.44	1.09	CCc1nc(N)nc(N)c1-c1ccc(Cl)c(/N=N/N(CCO)[C@H](C)c2ccccc2)c1	1.47		
3.3	1.3	CCC(=O)OCCN(Cc1ccccc1)/N=N/c1cc(-c2c(N)nc(N)nc2CC)ccc1Cl	0.7		
	0.26	CCc1nc(N)nc(N)c1-c1ccc(Cl)c(/N=N/N(CCO)Cc2ccccc2)c1			
0.39	1.4	CCc1nc(N)nc(N)c1-c1ccc(Cl)c(/N=N/N(CCOC(C)=O)Cc2ccc(OC)c(OC)c2)c1	0.08		
3.7	1.2	CCc1nc(N)nc(N)c1-c1ccc(Cl)c(/N=N/N(CCOC(=O)C(C)C)Cc2ccccc2)c1	0.66		
1.8	0.94	CCc1nc(N)nc(N)c1-c1ccc(Cl)c(/N=N/N(CCOC(C)=O)Cc2ccc(Cl)cc2)c1	0.8		
8.4	4.7	CCc1nc(N)nc(N)c1-c1ccc(Cl)c(/N=N/N(CCOC(C)=O)Cc2ccccc2Cl)c1	6.1		
6.62	1.35	CCc1nc(N)nc(N)c1-c1ccc(Cl)c(/N=N/N(CCOC(C)=O)Cc2ccc(C(F)(F)F)cc2)c1	2.54		

Structure (SMILES)	IC50 [1] [µM]	IC50 [2] [µM]	IC50 [3] [µM]	IC50 [4] [µM]	Selectivity ratio [5]
CCc1nc(N)nc(N)c1-c1ccc(Cl)c(/N=N/N(CCOC(C)=O)Cc2ccncc2)c1	6.19	3.46	0.64	2.03	3.05
CCc1nc(N)nc(N)c1-c1ccc(Cl)c(/N=N/N(CCO)CCc2ccccc2)c1	4.67	0.48	1.79	5.42	0.86
CCc1nc(N)nc(N)c1-c1ccc(Cl)c(/N=N/N(CCCO)Cc2ccccc2)c1	7.35	0.68	2.01	3.9	1.88
CCc1nc(N)nc(N)c1-c1ccc(Cl)c(/N=N/N(CCOC(C)=O)Cc2cccc(F)c2)c1	3.87	2.22	1.25	4.07	0.95
CCc1nc(N)nc(N)c1-c1ccc(Cl)c(/N=N/N(CCOC(C)=O)Cc2ccc(C)cc2)c1	3.85	1.7	0.63	4.43	0.87
CCc1nc(N)nc(N)c1-c1ccc(Cl)c(/N=N/N(CCOC(C)=O)Cc2ccccc2C)c1	11.2	11.1	0.83	24.5	
CCc1nc(N)nc(N)c1-c1ccc(Cl)c(/N=N/N(CCOC(C)=O)Cc2cccc([N+](=O)[O-])c2)c1	1.61	1.3	0.83	3.69	0.44
CCc1nc(N)nc(N)c1-c1ccc(Cl)c(/N=N/N(CCOC(C)=O)Cc2ccc([N+](=O)[O-])cc2)c1	3.33	1.21	0.85	5.34	0.62
CCc1nc(N)nc(N)c1-c1ccc(Cl)c(/N=N/N(CCOC(C)=O)Cc2ccc(F)cc2)c1	3.83	1.91	4.4	7.46	0.51
CCc1nc(N)nc(N)c1-c1ccc(Cl)c(/N=N/N(CCOC(C)=O)Cc2cccc(C)c2)c1	5.8	5.29	5.39	25.2	0.23
CCc1nc(N)nc(N)c1-c1ccc(Cl)c(/N=N/N(CCOC(C)=O)Cc2cc(OC)cc(OC)c2)c1	0.845	0.86	0.378	4.36	0.19
